The source of these data is ChEMBL document CHEMBL4000227, “Structure activity relationships of benzylproline-derived inhibitors of the glutamine transporter ASCT2” (Bioorg Med Chem Lett, 2017).

Active and inactive are the calls of the source. The calls are words filed in the database; no cut-off is given here.

Holding throughout (assay type): cell-based
One assay addresses T1, Amino acid transporter (Rattus norvegicus, UniProt Q9Z1J7).
T1 sequence (Q9Z1J7 whole entry): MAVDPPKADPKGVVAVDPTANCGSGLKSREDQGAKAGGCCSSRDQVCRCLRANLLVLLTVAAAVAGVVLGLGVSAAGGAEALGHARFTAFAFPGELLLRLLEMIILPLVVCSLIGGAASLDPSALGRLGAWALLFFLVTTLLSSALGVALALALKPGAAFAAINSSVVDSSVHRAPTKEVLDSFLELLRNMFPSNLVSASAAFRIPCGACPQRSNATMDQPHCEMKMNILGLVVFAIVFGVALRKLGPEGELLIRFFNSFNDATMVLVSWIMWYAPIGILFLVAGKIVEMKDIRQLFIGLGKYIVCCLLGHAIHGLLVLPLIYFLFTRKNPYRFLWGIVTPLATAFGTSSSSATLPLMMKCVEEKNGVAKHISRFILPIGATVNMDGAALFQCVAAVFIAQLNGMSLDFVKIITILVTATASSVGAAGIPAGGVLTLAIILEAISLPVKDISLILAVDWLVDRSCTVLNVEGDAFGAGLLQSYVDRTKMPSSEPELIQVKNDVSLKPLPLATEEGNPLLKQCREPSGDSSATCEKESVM
The assay can be described thus: Inhibition of rat ASCT2 expressed in HEK293 cells assessed as inhibition of L-alanine/Na+ exchange by measuring reduction in SCN anion inward current in presence of NaCl and NaSCN by whole cell patch-clamp method. Conditions: read-out: Ki(app). Background: In patch-clamp work, channel activity is measured electrically.

The target of assay [1] is T2, Amino acid transporter (Rattus norvegicus) (UniProt Q9Z1J7).
T2 sequence (whole entry): T1 sequence (Q9Z1J7 whole entry)
The assay can be described thus: Inhibition of rat ASCT2 expressed in HEK293 cells assessed as outward current by measuring reduction in SCN anion inward current at 1 mM in presence of NaCl and NaSCN by whole cell patch-clamp method. The procedure, abridged: (§1)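 Rat ASCT2 transiently transfected into HEK293T cells (no detectable endogenous ASCT2); whole-cell recording at 0 mV with 140 mM external NaCl, 135 mM internal NaSCN, 10 mM internal alanine. Compound applied at 1 mM; current expressed relative to saturating alanine response, saturating current calculated as I/Imax = c/(c+Km). Outward current taken as inhibition of leak anion conductance.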

For assay [2], the target named is T2, Amino acid transporter (Rattus norvegicus). The assay can be described thus: Inhibition of rat ASCT2 expressed in HEK293 cells assessed as inhibition of L-alanine/Na+ exchange by measuring reduction in SCN anion inward current at 1 mM in presence of NaCl and NaSCN by whole cell patch-clamp method. Summed up:
as §1

For the molecule `Cc1ccccc1C[C@H]1CNC(C(=O)O)C1` (single isomer, unassigned), at Amino acid transporter, the Ki stood at 38 µM. The inhibition result in assay [1] is “Active”. Further, the Imax in assay [2] was 59%.

As to `O=C(O)C1C[C@@H](Cc2cccc(C(F)(F)F)c2)CN1` (single isomer, unassigned), the inhibition result in assay [1] was “Active”. Also, in assay [2], the Imax stood at 43%.

`O=C(O)C1C[C@@H](Cc2ccccc2Br)CN1` (single isomer, unassigned): in assay [1], the inhibition entry was “Active”. Further, in assay [2], the Imax amounted to 55%.

For the molecule `O=C(O)C1C[C@@H](Cc2cccc(F)c2)CN1` (single isomer, unassigned), the Ki on Amino acid transporter stood at 177 µM. For the same molecule, the inhibition result in assay [1] is “Active”. Besides, the Imax in assay [2] amounted to 67%.

For the molecule `O=C(O)[C@@H]1C[C@@H](Cc2ccc(-c3ccccc3)cc2)CN1`, the Ki on Amino acid transporter stood at 3 µM. Also, in assay [1], the inhibition result is “Active”. In assay [2], the Imax was found to be 57%.

Consider `O=C(O)C1C[C@@H](Cc2ccccc2F)CN1` (single isomer, unassigned), for which the Ki at Amino acid transporter fell in the range of 83 to 87 µM. Also, the inhibition result in assay [1] was “Active”. Further, the Imax in assay [2] was determined as 61%.

As for `O=C(O)C1C[C@@H](Cc2ccccc2C(F)(F)F)CN1` (single isomer, unassigned), the Ki at Amino acid transporter is 220 µM. Besides, in assay [1], the inhibition result was “Active”. Moreover, in assay [2], the Imax was 49%.

As to `O=C(O)C1C[C@@H](Cc2ccc(F)cc2)CN1` (single isomer, unassigned), the Ki on Amino acid transporter stood at 190 µM. Moreover, the inhibition result in assay [1] is “Active”. Further, the Imax in assay [2] turned out to be 57%.

Regarding `O=C(O)C1C[C@@H](Cc2ccc(C(F)(F)F)cc2)CN1` (single isomer, unassigned), in assay [1], the inhibition entry was “Active”. The Imax in assay [2] was 47%.

Take `O=C(O)C1C[C@@H](Cc2ccccc2Cl)CN1` (single isomer, unassigned): the Ki at Amino acid transporter is 195 µM. Also, in assay [1], the inhibition entry is “Active”. Also, the Imax in assay [2] worked out at 46%.

For `O=C(O)C1C[C@@H](Cc2ccccc2)CN1` (single isomer, unassigned), the Ki on Amino acid transporter was determined as 2000 µM. For the same molecule, the Imax in assay [2] came out at 52%.

`O=C(O)C1C[C@@H](Cc2ccc(F)c(F)c2)CN1` (single isomer, unassigned): the Ki on Amino acid transporter amounted to 73 µM. The inhibition entry in assay [1] was “Active”. For the same molecule, the Imax in assay [2] is 51%.

Consider `O=C(O)[C@@H]1C[C@@H](Cc2ccc(Cl)cc2Cl)CN1`, for which the Ki on Amino acid transporter is 30 µM. For the same molecule, the inhibition entry in assay [1] is “Active”. Also, the Imax in assay [2] stood at 56%.

In the case of `O=C(O)C1C[C@@H](Cc2ccccc2[N+](=O)[O-])CN1` (single isomer, unassigned), the inhibition result in assay [1] was “Active”. The Imax in assay [2] was found to be 61%.
